ΔTm data for 16 molecules are collected here from ChEMBL document CHEMBL1944596, “7,8-dichloro-1-oxo-β-carbolines as a versatile scaffold for the development of potent and selective kinase inhibitors with unusual binding modes” (J Med Chem, 2012).

By ΔTm is commonly meant the change in melting temperature against a reference sample.

SMILES strings stand for the structures.

Assay [1] deals with T1, Dual specificity tyrosine-phosphorylation-regulated kinase 2 (Homo sapiens) (UniProt Q92630).
T1 sequence (whole entry): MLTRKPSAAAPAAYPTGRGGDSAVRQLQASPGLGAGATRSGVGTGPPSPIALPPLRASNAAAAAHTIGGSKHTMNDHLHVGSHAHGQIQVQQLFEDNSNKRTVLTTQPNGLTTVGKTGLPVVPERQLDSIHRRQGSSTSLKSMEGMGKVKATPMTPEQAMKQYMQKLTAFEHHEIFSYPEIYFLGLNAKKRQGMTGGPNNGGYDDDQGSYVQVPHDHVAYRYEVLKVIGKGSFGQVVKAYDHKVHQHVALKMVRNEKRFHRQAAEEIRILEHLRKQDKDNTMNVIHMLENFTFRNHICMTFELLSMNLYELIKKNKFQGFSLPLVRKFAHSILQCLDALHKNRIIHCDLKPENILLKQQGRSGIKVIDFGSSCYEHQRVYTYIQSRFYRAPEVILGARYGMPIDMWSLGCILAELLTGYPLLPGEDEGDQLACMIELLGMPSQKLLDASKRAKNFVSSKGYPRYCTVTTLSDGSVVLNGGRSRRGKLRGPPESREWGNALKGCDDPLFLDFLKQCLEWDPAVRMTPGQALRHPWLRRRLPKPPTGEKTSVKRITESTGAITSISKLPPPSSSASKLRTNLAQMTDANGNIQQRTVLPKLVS
In words: Binding affinity to DYRK2 assessed as change in thermal denaturation at 10 uM by thermal stability shift assay. The procedure, abridged:
(§1)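 Each compound was screened across a kinase panel by thermal stability shift assay. The read-out was the shift in protein melting temperature (ΔTm, in °C) relative to the unliganded kinase. A ΔTm of 4.0 °C served as the hit cutoff.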

Assay [2] has as its target T2, Myosin light chain kinase family member 4 (Homo sapiens) (UniProt Q86YV6).
T2 sequence (whole entry): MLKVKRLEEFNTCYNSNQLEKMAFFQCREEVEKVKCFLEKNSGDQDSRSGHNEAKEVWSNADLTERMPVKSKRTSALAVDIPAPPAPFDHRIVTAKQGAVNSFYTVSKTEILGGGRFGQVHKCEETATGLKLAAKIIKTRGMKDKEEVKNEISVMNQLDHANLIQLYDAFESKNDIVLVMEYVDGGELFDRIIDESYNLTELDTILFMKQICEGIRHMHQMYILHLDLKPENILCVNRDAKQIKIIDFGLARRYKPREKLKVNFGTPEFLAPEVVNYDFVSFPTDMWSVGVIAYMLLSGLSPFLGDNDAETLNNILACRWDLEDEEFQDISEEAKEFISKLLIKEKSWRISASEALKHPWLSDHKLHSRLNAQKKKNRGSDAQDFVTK
Briefly: Binding affinity to SGK085 assessed as change in thermal denaturation at 10 uM by thermal stability shift assay. The method in brief:
as §1

Assay [3] has as its target Serine/threonine-protein kinase pim-2 (Homo sapiens, UniProt Q9P1W9). Briefly: Binding affinity to PIM2 assessed as change in thermal denaturation at 10 uM by thermal stability shift assay. The procedure, abridged:
as §1

Assay [4] addresses T3, Serine/threonine-protein kinase PLK4 (Homo sapiens) (UniProt O00444).
T3 sequence (whole entry): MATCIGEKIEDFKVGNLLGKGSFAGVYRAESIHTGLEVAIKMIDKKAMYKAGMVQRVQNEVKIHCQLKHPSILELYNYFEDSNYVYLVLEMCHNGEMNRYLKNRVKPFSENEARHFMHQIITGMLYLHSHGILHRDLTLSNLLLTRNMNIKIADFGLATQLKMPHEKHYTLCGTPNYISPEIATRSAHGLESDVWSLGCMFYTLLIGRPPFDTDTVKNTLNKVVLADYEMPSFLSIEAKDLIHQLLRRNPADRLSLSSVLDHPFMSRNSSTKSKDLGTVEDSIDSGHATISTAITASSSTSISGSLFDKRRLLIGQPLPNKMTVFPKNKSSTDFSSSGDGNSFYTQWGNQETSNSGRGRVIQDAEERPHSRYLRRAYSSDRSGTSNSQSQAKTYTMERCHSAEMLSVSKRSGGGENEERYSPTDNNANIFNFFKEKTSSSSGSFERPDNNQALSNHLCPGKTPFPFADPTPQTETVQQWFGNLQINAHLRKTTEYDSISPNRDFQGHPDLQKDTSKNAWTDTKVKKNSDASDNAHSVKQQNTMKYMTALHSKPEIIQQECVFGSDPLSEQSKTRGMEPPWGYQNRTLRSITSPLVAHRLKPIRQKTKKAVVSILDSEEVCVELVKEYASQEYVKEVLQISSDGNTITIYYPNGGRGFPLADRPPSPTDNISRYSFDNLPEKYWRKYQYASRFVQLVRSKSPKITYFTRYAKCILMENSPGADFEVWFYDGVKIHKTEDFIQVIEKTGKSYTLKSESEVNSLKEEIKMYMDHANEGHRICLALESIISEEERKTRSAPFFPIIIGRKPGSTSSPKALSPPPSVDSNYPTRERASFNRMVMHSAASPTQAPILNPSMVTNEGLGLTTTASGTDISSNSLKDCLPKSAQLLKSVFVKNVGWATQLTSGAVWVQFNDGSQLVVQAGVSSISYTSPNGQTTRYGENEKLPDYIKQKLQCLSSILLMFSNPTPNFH
In words: Binding affinity to PLK4 assessed as change in thermal denaturation at 10 uM by thermal stability shift assay. The procedure, abridged: as §1

In assay [5] the target is T4, Serine/threonine-protein kinase 17B (Homo sapiens) (UniProt O94768).
T4 sequence (whole entry): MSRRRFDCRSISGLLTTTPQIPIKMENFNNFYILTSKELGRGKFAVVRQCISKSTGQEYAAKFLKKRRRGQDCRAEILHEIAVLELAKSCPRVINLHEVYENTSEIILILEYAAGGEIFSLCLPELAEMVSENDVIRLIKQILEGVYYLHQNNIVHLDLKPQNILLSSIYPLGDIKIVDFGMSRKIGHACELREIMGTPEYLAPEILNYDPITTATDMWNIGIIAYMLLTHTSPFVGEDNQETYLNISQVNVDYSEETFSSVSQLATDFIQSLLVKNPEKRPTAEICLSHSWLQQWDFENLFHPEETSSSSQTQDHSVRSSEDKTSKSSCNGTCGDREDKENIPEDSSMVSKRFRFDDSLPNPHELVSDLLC
In words: Binding affinity to DRAK2 assessed as change in thermal denaturation at 10 uM by thermal stability shift assay. The procedure, abridged: as §1

For assay [6], the target named is Casein kinase II subunit alpha' (Homo sapiens) (UniProt P19784). In words: Binding affinity to CK2alpha2 assessed as change in thermal denaturation at 10 uM by thermal stability shift assay. The method in brief:
as §1

Chain of Serine/threonine-protein kinase pim-2 (Q9P1W9 whole entry, looked up): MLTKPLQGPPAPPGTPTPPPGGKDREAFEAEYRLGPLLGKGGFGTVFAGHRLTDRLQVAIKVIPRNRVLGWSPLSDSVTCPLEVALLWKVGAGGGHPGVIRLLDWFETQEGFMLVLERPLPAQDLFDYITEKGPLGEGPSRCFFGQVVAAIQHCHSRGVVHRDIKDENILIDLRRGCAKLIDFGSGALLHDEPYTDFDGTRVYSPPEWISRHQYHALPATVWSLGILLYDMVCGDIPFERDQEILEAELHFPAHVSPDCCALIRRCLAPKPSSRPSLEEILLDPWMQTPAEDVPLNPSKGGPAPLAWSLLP
Chain of Casein kinase II subunit alpha' (Homo sapiens) (P19784 whole entry, looked up): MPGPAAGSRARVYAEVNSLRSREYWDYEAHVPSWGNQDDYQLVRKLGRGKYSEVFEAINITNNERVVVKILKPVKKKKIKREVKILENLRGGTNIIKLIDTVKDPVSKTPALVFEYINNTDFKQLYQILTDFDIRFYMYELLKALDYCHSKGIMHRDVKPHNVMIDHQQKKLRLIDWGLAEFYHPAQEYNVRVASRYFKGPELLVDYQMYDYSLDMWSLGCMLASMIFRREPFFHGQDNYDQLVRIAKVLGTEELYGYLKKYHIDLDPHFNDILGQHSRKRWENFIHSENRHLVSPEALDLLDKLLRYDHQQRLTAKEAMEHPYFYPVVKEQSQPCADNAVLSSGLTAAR

Turning to `N#CC1c2c([nH]c3c(Cl)c(Cl)ccc23)C(=O)NC12CCCCC2` (racemic), the ΔTm was 1.4 °C in assay [1]; 1.2 °C in assay [2]; 1.4 °C in assay [3]; 1.3 °C in assay [4]; 2.3 °C in assay [5]; 1.2 °C in assay [6].
For the molecule `Cn1c2c(c3ccc(Cl)c(Cl)c31)C(C#N)C1(CCOCC1)NC2=O` (stereo unspecified), the ΔTm came out at 1 °C in assay [1]; 0.5 °C in assay [2]; 2.2 °C in assay [3]; 2.7 °C in assay [4]; 1.7 °C in assay [5]; 1 °C in assay [6].
As to `CCN1CCC2(CC1)NC(=O)c1c(c3ccc(Cl)c(Cl)c3n1C)C2C#N` (racemic), the shift in melting temperature (ΔTm) in assay [1] stood at 0.9 °C; in assay [2] it was 0 °C; in assay [3], 3.9 °C; in assay [4], 3.2 °C; in assay [5], 1.1 °C; in assay [6] it was 1.8 °C.
For the molecule `Cn1c2c(c3ccccc31)C(C#N)C(C)(C)NC2=O` (stereo unspecified), the ΔTm in assay [1] is 0.5 °C; in assay [2], 1.7 °C; in assay [3], -0.2 °C; in assay [4], 0.9 °C; in assay [5], 0.3 °C; in assay [6], 0.7 °C.
On to `CCC1(CC)NC(=O)c2c(c3ccc(Cl)c(Cl)c3n2C)C1C#N` (stereo unspecified), for which the ΔTm worked out at 0.6 °C in assay [1]; 0.4 °C in assay [2]; 2 °C in assay [3]; 4.6 °C in assay [4]; 2.9 °C in assay [5]; 1 °C in assay [6].
As to `Cn1c2c(c3ccc(Cl)c(Cl)c31)C(C#N)C(C)(C)NC2=O` (stereo unspecified), the ΔTm in assay [1] was found to be 2 °C; in assay [2], 2 °C; in assay [3], 3.6 °C; in assay [4], 5.1 °C; in assay [5], 4.8 °C; in assay [6], 2.1 °C.
With `Cn1c2c(Cl)c(Cl)ccc2c2cc[nH]c(=O)c21`, the thermal shift (ΔTm) in assay [1] was found to be 4.1 °C; in assay [2] it was 6.4 °C; in assay [3], 2.9 °C; in assay [4], 1.7 °C; in assay [5], 3.6 °C; in assay [6], 2 °C.
For `Cn1c2c(Cl)c(Cl)ccc2c2cc(N)[nH]c(=O)c21`, the ΔTm in assay [1] came to 2.4 °C; in assay [2] it was 2.9 °C; in assay [3], 3 °C; in assay [4] it was 2 °C; in assay [5], 3 °C; in assay [6], 3 °C.
On to `Cn1c2c(c3ccc(Cl)c(Cl)c31)C(C#N)C1(CCCC1)NC2=O` (stereo unspecified), for which the ΔTm in assay [1] was 0.7 °C; in assay [2] it was 0.1 °C; in assay [3], 1.6 °C; in assay [4] it was 2.5 °C; in assay [5], 2.6 °C; in assay [6], 1 °C.
With `Cn1c2c(Cl)c(Cl)ccc2c2cn[nH]c(=O)c21`, the ΔTm in assay [1] amounted to 1.6 °C; in assay [2], 5.5 °C; in assay [3], 1.6 °C; in assay [4] it was 1.5 °C; in assay [5] it was 2.2 °C; in assay [6] it was 2.1 °C.
With `CC1(C)NC(=O)c2[nH]c3c(Cl)c(Cl)ccc3c2C1C#N` (stereo unspecified), the ΔTm in assay [1] is 1.3 °C; in assay [2] it was 3.1 °C; in assay [3], 2.3 °C; in assay [4] it was 1.7 °C; in assay [5], 2.1 °C; in assay [6], 1.9 °C.
With `Cn1c2c(c3ccc(Cl)c(Cl)c31)C(CN)C(C)(C)NC2=O` (racemic), the shift in melting temperature (ΔTm) in assay [1] is 0.2 °C; in assay [2], 0.2 °C; in assay [3] it was 3.2 °C; in assay [4], 2.7 °C; in assay [5], 6.4 °C; in assay [6], 0.5 °C.
Consider `Cn1c2c(c3ccc(Cl)c(Cl)c31)C(C#N)C1(CCN(C(=O)OC(C)(C)C)CC1)NC2=O` (racemic), for which the ΔTm in assay [1] was 0.3 °C; in assay [2] it was 0 °C; in assay [3], -0.2 °C; in assay [4] it was 0.1 °C; in assay [5] it was 0 °C; in assay [6] it was 0.3 °C.
In the case of `CN1CCC2(CC1)NC(=O)c1c(c3ccc(Cl)c(Cl)c3n1C)C2C#N` (racemic), the thermal shift (ΔTm) in assay [1] is 1.3 °C; in assay [2], 1.5 °C; in assay [3] it was 5.2 °C; in assay [4], 3.3 °C; in assay [5], 1.2 °C; in assay [6], 2.7 °C.
Take `Cn1c2c(c3ccc(Cl)c(Cl)c31)C(C#N)C1(CCNCC1)NC2=O` (racemic): the thermal shift (ΔTm) in assay [1] is 3.6 °C; in assay [2], 3.5 °C; in assay [3], 6.5 °C; in assay [4], 6.8 °C; in assay [5], 3.4 °C; in assay [6], 4.2 °C.
With `CC(=O)NCC1c2c(n(C)c3c(Cl)c(Cl)ccc23)C(=O)NC1(C)C` (racemic), the ΔTm was 0.9 °C in assay [1]; 0.6 °C in assay [2]; 0.7 °C in assay [3]; 1 °C in assay [4]; 1.6 °C in assay [5]; 1 °C in assay [6].
